Test results published in ChEMBL document CHEMBL4118285, “Synthesis and antibacterial activity of novel ketolides with 11,12-quinoylalkyl side chains” (2018).
Converted amounts (≈) assume the structure as drawn.

What was measured:
Assay type in all cases: functional
[1] = tested on: Staphylococcus epidermidis; test: Antibacterial activity against methicillin-sensitive Staphylococcus epidermidis 11X315 by broth microdilution method
How it was run: (§1)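 MIC values were determined by broth microdilution following Clinical and Laboratory Standards Institute (CLSI) recommendations.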

[2] = tested on: Staphylococcus aureus; test: Antibacterial activity against methicillin-resistant Staphylococcus aureus ATCC 33591 by broth microdilution method; how it was run: as §1
[3] = tested on: Staphylococcus epidermidis; test: Antibacterial activity against methicillin-resistant Staphylococcus epidermidis 11C176 by broth microdilution method; how it was run: as §1
[4] = tested on: Escherichia coli; test: Antibacterial activity against extended spectrum beta-lactamases non-producing Escherichia coli ATCC 25922 by broth microdilution method
How it was run: (§2)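 MICs were determined by broth microdilution following CLSI recommendations, with clarithromycin and telithromycin run as reference antibiotics.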

[5] = tested on: Streptococcus pneumoniae; test: Antibacterial activity against erythromycin-resistant Streptococcus pneumoniae 11 J011 by broth microdilution method; how it was run: as §1
[6] = tested on: Staphylococcus aureus; test: Antibacterial activity against methicillin-sensitive Staphylococcus aureus 11B122 by broth microdilution method; how it was run: as §2
[7] = tested on: Pseudomonas aeruginosa; test: Antibacterial activity against Pseudomonas aeruginosa ATCC 27853 by broth microdilution method; how it was run: as §2
[8] = tested on: Streptococcus pyogenes; test: Antibacterial activity against methicillin-resistant Streptococcus pyogenes 12-1 by broth microdilution method; how it was run: as §1
[9] = tested on: Haemophilus influenzae; test: Antibacterial activity against azithromycin-resistant Haemophilus influenzae 11Q373 by broth microdilution method; how it was run: as §1
[10] = tested on: Staphylococcus epidermidis; test: Antibacterial activity against methicillin-resistant Staphylococcus epidermidis 13-3 by broth microdilution method; how it was run: as §1
[11] = tested on: Streptococcus pyogenes; test: Antibacterial activity against erythromycin-resistant Streptococcus pyogenes 11 N369 by broth microdilution method; how it was run: as §1
[12] = tested on: Moraxella catarrhalis; test: Antibacterial activity against clarithromycin-sensitive Moraxella catarrhalis 12-1 by broth microdilution method; how it was run: as §2
[13] = tested on: Streptococcus pyogenes; test: Antibacterial activity against […] Streptococcus pyogenes 12-8 by broth microdilution method; how it was run: as §2
[14] = tested on: Staphylococcus aureus; test: Antibacterial activity against methicillin-resistant Staphylococcus aureus 11B117 by broth microdilution method; how it was run: as §1
[15] = tested on: Klebsiella pneumoniae; test: Antibacterial activity against extended spectrum beta-lactamases producing Klebsiella pneumoniae ATCC 700603 by broth microdilution method; how it was run: as §2
[16] = tested on: Staphylococcus aureus; test: Antibacterial activity against methicillin-sensitive Staphylococcus aureus ATCC 29213 by broth microdilution method; how it was run: as §2
[17] = tested on: Haemophilus influenzae; test: Antibacterial activity against azithromycin-sensitive Haemophilus influenzae 11P042 by broth microdilution method; how it was run: as §2
[18] = tested on: Staphylococcus epidermidis; test: Antibacterial activity against methicillin-sensitive Staphylococcus epidermidis ATCC 12228 by broth microdilution method; how it was run: as §2
[19] = tested on: Streptococcus pyogenes; test: Antibacterial activity against erythromycin-sensitive Streptococcus pyogenes 11L264 by broth microdilution method; how it was run: as §2
[20] = tested on: Streptococcus pneumoniae; test: Antibacterial activity against erythromycin-sensitive Streptococcus pneumoniae 11G364 by broth microdilution method; how it was run: as §2
[21] = tested on: Moraxella catarrhalis; test: Antibacterial activity against clarithromycin-resistant Moraxella catarrhalis 12-2 by broth microdilution method; how it was run: as §1

For `CC[C@H]1OC(=O)[C@H](C)C(=O)[C@H](C)[C@@H](O[C@@H]2O[C@H](C)C[C@H](N(C)C)[C@H]2O)[C@](C)(OC)C[C@@H](C)C(=O)[C@H](C)[C@H]2N(CCCCn3cnc(-c4cccnc4)c3)C(=O)O[C@]12C` [TELITHROMYCIN], the MIC [1] was 0.062 mg/L (≈ 0.0764 µM), the MIC [2] was over 256 mg/L and the MIC [3] was 0.031 mg/L (≈ 0.0382 µM). It also gave an MIC [4] of 8 mg/L (≈ 9.85 µM), an MIC [5] of 0.031 mg/L (≈ 0.0382 µM) and an MIC [6] of 0.062 mg/L (≈ 0.0764 µM). For the same compound, the MIC [7] was 32 mg/L (≈ 39.4 µM), the MIC [8] was over 256 mg/L and the MIC [9] was 4 mg/L (≈ 4.93 µM). For the same compound, the MIC [10] was over 256 mg/L, the MIC [11] was 0.125 mg/L (≈ 0.154 µM) and the MIC [12] was 0.125 mg/L (≈ 0.154 µM). The MIC [13] was 0.03 mg/L (≈ 0.0369 µM), the MIC [14] was over 64 mg/L and the MIC [15] was 64 mg/L (≈ 78.8 µM). The MIC [16] was 0.015 mg/L (≈ 0.0185 µM), the MIC [17] was 1 mg/L (≈ 1.23 µM) and the MIC [18] was 0.015 mg/L (≈ 0.0185 µM). It also gave an MIC [19] of 0.008 mg/L (≈ 0.00985 µM), an MIC [20] of 0.016 mg/L (≈ 0.0197 µM) and an MIC [21] of over 256 mg/L.
`CC[C@H]1OC(=O)[C@H](C)[C@@H](O[C@H]2C[C@@](C)(OC)[C@@H](O)[C@H](C)O2)[C@H](C)[C@@H](O[C@@H]2O[C@H](C)C[C@H](N(C)C)[C@H]2O)[C@](C)(OC)C[C@@H](C)C(=O)[C@H](C)[C@@H](O)[C@]1(C)O` [CLARITHROMYCIN] was tested, and the MIC [1] was 0.125 mg/L (≈ 0.167 µM), the MIC [2] was over 256 mg/L and the MIC [3] was over 64 mg/L. For the same compound, the MIC [4] was 16 mg/L (≈ 21.4 µM), the MIC [5] was 64 mg/L (≈ 85.6 µM) and the MIC [6] was 0.031 mg/L (≈ 0.0414 µM). For the same compound, the MIC [7] was 128 mg/L (≈ 171 µM), the MIC [8] was 128 mg/L (≈ 171 µM) and the MIC [9] was 8 mg/L (≈ 10.7 µM). It also gave an MIC [10] of over 256 mg/L, an MIC [11] of over 64 mg/L and an MIC [12] of 0.008 mg/L (≈ 0.0107 µM). The MIC [13] was 0.03 mg/L (≈ 0.0401 µM), the MIC [14] was over 64 mg/L and the MIC [15] was 128 mg/L (≈ 171 µM). The MIC [16] was 0.12 mg/L (≈ 0.16 µM), the MIC [17] was 8 mg/L (≈ 10.7 µM) and the MIC [18] was 0.06 mg/L (≈ 0.0802 µM). For the same compound, the MIC [19] was 0.016 mg/L (≈ 0.0214 µM), the MIC [20] was 0.031 mg/L (≈ 0.0414 µM) and the MIC [21] was over 256 mg/L.
Compound `CC[C@H]1OC(=O)[C@@](C)(F)C(=O)[C@H](C)[C@@H](O[C@@H]2O[C@H](C)C[C@H](N(C)C)[C@H]2O)[C@](C)(OC)C[C@@H](C)C(=O)[C@H](C)[C@H]2N(CCCOc3cnc4ccccc4c3)C(=O)O[C@]12C` has an MIC [2] of 64 mg/L (≈ 78.4 µM), an MIC [4] of 8 mg/L (≈ 9.8 µM) and an MIC [7] of 16 mg/L (≈ 19.6 µM). For the same compound, the MIC [8] was 64 mg/L (≈ 78.4 µM), the MIC [10] was 128 mg/L (≈ 157 µM) and the MIC [12] was 0.015 mg/L (≈ 0.0184 µM). For the same compound, the MIC [13] was 0.015 mg/L (≈ 0.0184 µM), the MIC [15] was 32 mg/L (≈ 39.2 µM) and the MIC [16] was 0.015 mg/L (≈ 0.0184 µM). The MIC [18] was 0.015 mg/L (≈ 0.0184 µM) and the MIC [21] was 64 mg/L (≈ 78.4 µM).
`CC[C@H]1OC(=O)[C@@](C)(F)C(=O)[C@H](C)[C@@H](O[C@@H]2O[C@H](C)C[C@H](N(C)C)[C@H]2O)[C@](C)(OC)C[C@@H](C)C(=O)[C@H](C)[C@H]2N(CC/C=C/c3cnc4ccccc4c3)C(=O)O[C@]12C` was tested, and the MIC [2] was 32 mg/L (≈ 39.4 µM), the MIC [4] was 8 mg/L (≈ 9.85 µM) and the MIC [7] was 16 mg/L (≈ 19.7 µM). It also gave an MIC [8] of 16 mg/L (≈ 19.7 µM), an MIC [10] of 32 mg/L (≈ 39.4 µM) and an MIC [12] of 0.015 mg/L (≈ 0.0185 µM). The MIC [13] was 0.015 mg/L (≈ 0.0185 µM), the MIC [15] was 32 mg/L (≈ 39.4 µM) and the MIC [16] was 0.015 mg/L (≈ 0.0185 µM). It also gave an MIC [18] of 0.015 mg/L (≈ 0.0185 µM) and an MIC [21] of 16 mg/L (≈ 19.7 µM).
`CC[C@H]1OC(=O)[C@H](C)C(=O)[C@H](C)[C@@H](O[C@@H]2O[C@H](C)C[C@H](N(C)C)[C@H]2O)[C@](C)(OC)C[C@@H](C)C(=O)[C@H](C)[C@H]2N(CCCNc3cnc4ccccc4c3)C(=O)O[C@]12C` was tested, and the MIC [1] was 0.5 mg/L (≈ 0.627 µM), the MIC [3] was 0.5 mg/L (≈ 0.627 µM) and the MIC [5] was 0.5 mg/L (≈ 0.627 µM). For the same compound, the MIC [6] was 0.5 mg/L (≈ 0.627 µM), the MIC [9] was 8 mg/L (≈ 10 µM) and the MIC [11] was 64 mg/L (≈ 80.3 µM). For the same compound, the MIC [14] was over 64 mg/L, the MIC [17] was 8 mg/L (≈ 10 µM) and the MIC [19] was 0.031 mg/L (≈ 0.0389 µM). The MIC [20] was 0.016 mg/L (≈ 0.0201 µM).
Work on `CC[C@H]1OC(=O)[C@H](C)C(=O)[C@H](C)[C@@H](O[C@@H]2O[C@H](C)C[C@H](N(C)C)[C@H]2O)[C@](C)(OC)C[C@@H](C)C(=O)[C@H](C)[C@H]2N(CC/C=C/c3cncc4ccccc34)C(=O)O[C@]12C` yielded an MIC [2] of 64 mg/L (≈ 80.6 µM), an MIC [4] of 16 mg/L (≈ 20.2 µM) and an MIC [7] of 32 mg/L (≈ 40.3 µM). The MIC [8] was 64 mg/L (≈ 80.6 µM), the MIC [10] was 64 mg/L (≈ 80.6 µM) and the MIC [12] was 0.015 mg/L (≈ 0.0189 µM). For the same compound, the MIC [13] was 0.015 mg/L (≈ 0.0189 µM), the MIC [15] was 64 mg/L (≈ 80.6 µM) and the MIC [16] was 0.015 mg/L (≈ 0.0189 µM). It also gave an MIC [18] of 0.03 mg/L (≈ 0.0378 µM) and an MIC [21] of 32 mg/L (≈ 40.3 µM).
Compound `CC[C@H]1OC(=O)[C@H](C)C(=O)[C@H](C)[C@@H](O[C@@H]2O[C@H](C)C[C@H](N(C)C)[C@H]2O)[C@](C)(OC)C[C@@H](C)C(=O)[C@H](C)[C@H]2N(CC/C=C/c3cncc4ccc(-c5ccccc5)cc34)C(=O)O[C@]12C` has an MIC [2] of 4 mg/L (≈ 4.6 µM), an MIC [4] of over 256 mg/L and an MIC [7] of over 256 mg/L. For the same compound, the MIC [8] was 8 mg/L (≈ 9.19 µM), the MIC [10] was 8 mg/L (≈ 9.19 µM) and the MIC [12] was 0.125 mg/L (≈ 0.144 µM). For the same compound, the MIC [13] was 0.125 mg/L (≈ 0.144 µM), the MIC [15] was over 256 mg/L and the MIC [16] was 1 mg/L (≈ 1.15 µM). For the same compound, the MIC [18] was 0.5 mg/L (≈ 0.575 µM) and the MIC [21] was 2 mg/L (≈ 2.3 µM).
`CC[C@H]1OC(=O)[C@H](C)C(=O)[C@H](C)[C@@H](O[C@@H]2O[C@H](C)C[C@H](N(C)C)[C@H]2O)[C@](C)(OC)C[C@@H](C)C(=O)[C@H](C)[C@H]2N(CC/C=C/c3cncc4cc(OCc5ccccc5)ccc34)C(=O)O[C@]12C` showed an MIC [2] of 8 mg/L (≈ 8.89 µM), an MIC [4] of over 256 mg/L and an MIC [7] of over 256 mg/L. For the same compound, the MIC [8] was 8 mg/L (≈ 8.89 µM), the MIC [10] was 16 mg/L (≈ 17.8 µM) and the MIC [12] was 0.5 mg/L (≈ 0.555 µM). It also gave an MIC [13] of 0.25 mg/L (≈ 0.278 µM), an MIC [15] of over 256 mg/L and an MIC [16] of 1 mg/L (≈ 1.11 µM). The MIC [18] was 1 mg/L (≈ 1.11 µM) and the MIC [21] was 8 mg/L (≈ 8.89 µM).
